Measurements taken from ChEMBL document CHEMBL1158589, “Benzimidazole and imidazole inhibitors of histone deacetylases: Synthesis and biological activity” (Bioorg Med Chem Lett, 2010).
The source made the active and inactive calls. The rule behind the calls is not given here.

Assays:
HCT-116 [1] = assay: Antitumor activity against human HCT116 cells xenografted in mouse assessed as tumor growth inhibition at 25 mg/kg, ip qd for 5 days per week; type: functional; conditions: route intraperitoneal
How it was run: (§1)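 Human HCT116 colon xenografts in mice; intraperitoneal dosing qdx5 per week, 15 doses in total. %T/C calculated when vehicle-treated mice reached 1 g median tumor size, 10 days after the last dose.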

HCT-116 [2] = assay: Antitumor activity against human HCT116 cells xenografted in mouse assessed as tumor growth inhibition at 40 mg/kg, ip qd for 5 days per week; type: functional; conditions: route intraperitoneal; how it was run: as §1
Histone deacetylase 8 = target: T1, Histone deacetylase 8 (Homo sapiens, UniProt Q9BY41); assay: Inhibition of human recombinant HDAC8
T1 sequence (Q9BY41 whole entry): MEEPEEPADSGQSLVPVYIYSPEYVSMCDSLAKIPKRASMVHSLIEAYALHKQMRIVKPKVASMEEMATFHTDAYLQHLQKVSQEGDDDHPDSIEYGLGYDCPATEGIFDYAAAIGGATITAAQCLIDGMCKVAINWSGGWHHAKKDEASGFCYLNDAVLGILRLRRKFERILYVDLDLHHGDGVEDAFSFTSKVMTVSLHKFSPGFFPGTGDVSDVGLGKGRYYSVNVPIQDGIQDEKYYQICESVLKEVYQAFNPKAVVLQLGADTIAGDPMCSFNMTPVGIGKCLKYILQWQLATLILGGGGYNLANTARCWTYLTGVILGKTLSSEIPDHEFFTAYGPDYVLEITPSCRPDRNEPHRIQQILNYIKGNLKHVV

A549 = assay: Cytotoxicity against human A549 cells assessed as NADH level after 72 hrs by MTS cells; type: functional, cell-based; conditions: A549, 72 h
How it was run: (§2)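 Human A549 lung, HL60 leukemia and PC3 prostate cancer lines incubated with compound for 72 h. Viability read by MTS colorimetric assay from remaining NADH; EC50 calculated; mean of at least two experiments.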

[3] = target: T2, Protein deacetylase HDAC6 (Homo sapiens, UniProt Q9UBN7); assay: Inhibition of human recombinant HDAC6
T2 sequence (Q9UBN7 whole entry): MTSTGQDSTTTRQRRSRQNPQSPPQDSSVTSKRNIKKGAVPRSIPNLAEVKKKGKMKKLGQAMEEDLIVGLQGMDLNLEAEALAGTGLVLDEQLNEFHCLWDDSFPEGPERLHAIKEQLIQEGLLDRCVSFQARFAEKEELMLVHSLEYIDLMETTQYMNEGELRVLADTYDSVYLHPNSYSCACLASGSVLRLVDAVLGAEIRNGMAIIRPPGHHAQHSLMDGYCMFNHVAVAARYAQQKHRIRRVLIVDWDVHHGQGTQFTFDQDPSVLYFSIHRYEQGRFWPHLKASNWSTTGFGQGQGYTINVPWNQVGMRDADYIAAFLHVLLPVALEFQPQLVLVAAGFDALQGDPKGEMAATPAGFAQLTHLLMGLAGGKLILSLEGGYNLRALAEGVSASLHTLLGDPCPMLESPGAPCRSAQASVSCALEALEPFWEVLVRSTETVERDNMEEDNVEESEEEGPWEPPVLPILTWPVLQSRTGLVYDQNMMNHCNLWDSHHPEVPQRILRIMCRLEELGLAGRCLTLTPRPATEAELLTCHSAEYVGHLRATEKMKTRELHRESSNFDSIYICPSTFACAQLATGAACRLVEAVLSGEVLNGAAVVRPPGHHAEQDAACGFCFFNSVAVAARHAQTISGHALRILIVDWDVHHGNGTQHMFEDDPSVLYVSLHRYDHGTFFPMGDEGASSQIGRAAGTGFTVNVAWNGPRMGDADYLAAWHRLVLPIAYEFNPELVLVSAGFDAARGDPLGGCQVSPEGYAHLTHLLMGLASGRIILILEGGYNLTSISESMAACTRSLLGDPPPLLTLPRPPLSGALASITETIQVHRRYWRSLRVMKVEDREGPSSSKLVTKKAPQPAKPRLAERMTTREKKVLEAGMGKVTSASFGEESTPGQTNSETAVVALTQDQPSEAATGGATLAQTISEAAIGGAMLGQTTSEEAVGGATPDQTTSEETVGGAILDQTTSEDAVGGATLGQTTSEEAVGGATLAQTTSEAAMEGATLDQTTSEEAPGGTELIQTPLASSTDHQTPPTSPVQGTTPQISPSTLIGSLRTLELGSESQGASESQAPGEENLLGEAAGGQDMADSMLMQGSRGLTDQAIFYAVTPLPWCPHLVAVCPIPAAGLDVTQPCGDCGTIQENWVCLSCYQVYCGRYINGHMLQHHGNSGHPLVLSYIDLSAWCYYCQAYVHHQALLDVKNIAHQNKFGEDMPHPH
How it was run: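 Purified recombinant human HDAC-2 or HDAC-6 at known enzyme concentration with tBOC(Ac)-Lys-AMC as substrate. IC50 is the mean of at least three experiments.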

HL-60 [4] = assay: Induction of histone H3 hyperacetylation in human HL60 cells after 4 hrs by Western blotting; type: functional, cell-based; conditions: HL-60, 4 h
How it was run: (§3)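 HL60 leukemia cells exposed 4 h to 2.5-fold serial dilutions of compound, DMSO control. Whole-cell lysates Western blotted for acetylated histone H3 and H4, PCNA as loading control. Signals quantified to give the half-maximal response concentration.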

Mus musculus [5] = assay: Toxicity in human HCT116 cells xenografted mouse assessed as change in body weight at 25 mg/kg, […]; type: organism-based, HCT-116; design: dose 25 mg/kg, route intraperitoneal; conditions: in vivo, ip, 120 h
[6] = Inhibition of HDAC assessed as induction of p21WAF1 expression in engineered cell line by luciferase reporter gene assay
PANC-1 [7] = assay: Induction of histone H4 hyperacetylation in human PANC1 cells xenografted in mouse at 50 mg/kg, ip; type: functional, organism-based; design: dose 50 mg/kg
How it was run: (§4)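 Mice bearing PANC-1 tumors given a single intraperitoneal dose of 50 mg/kg, vehicle control. Tumors harvested at set time points up to about 24 h. Whole tissue lysates Western blotted with antibodies to acetylated histone H3 or H4, actin as loading control.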

PC-3 = assay: Cytotoxicity against human PC3 cells assessed as NADH level after 72 hrs by MTS cells; type: functional, cell-based; conditions: PC-3, 72 h; how it was run: as §2
HL-60 [8] = assay: Cytotoxicity against human HL60 cells assessed as NADH level after 72 hrs by MTS cells; type: functional, cell-based; conditions: HL-60, 72 h; how it was run: as §2
HCT-116 [9] = assay: Antitumor activity against human HCT116 cells xenografted in mouse assessed as tumor growth inhibition at 15 mg/kg, ip qd for 5 days per week; type: functional; conditions: route intraperitoneal; how it was run: as §1
Mus musculus [10] = assay: Toxicity in human HCT116 cells xenografted mouse assessed as change in body weight at 40 mg/kg, […]; type: organism-based, HCT-116; design: dose 40 mg/kg, route intraperitoneal; conditions: in vivo, ip, 120 h
HL-60 [11] = assay: Induction of histone H4 hyperacetylation in human HL60 cells after 4 hrs by Western blotting; type: functional, cell-based; conditions: HL-60, 4 h; how it was run: as §3
Mus musculus [12] = assay: Toxicity in human HCT116 cells xenografted mouse assessed as change in body weight at 15 mg/kg, […]; type: organism-based, HCT-116; design: dose 15 mg/kg, route intraperitoneal; conditions: in vivo, ip, 120 h
PANC-1 [13] = assay: Induction of histone H3 hyperacetylation in human PANC1 cells xenografted in mouse at 50 mg/kg, ip; type: functional, organism-based; design: dose 50 mg/kg; how it was run: as §4

Row | Structure (SMILES) | T/C (HCT-116 [1]) [%] | T/C (HCT-116 [2]) [%] | IC50 (Histone deacetylase 8) [µM] | EC50 (A549) [µM] | IC50 [3] [µM] | EC50 (HL-60 [4]) [µM] | Activity (Mus musculus [5]) [%] | EC50 [6] [µM] | Activity (PANC-1 [7]) | EC50 (PC-3) [µM] | EC50 (HL-60 [8]) [µM] | T/C (HCT-116 [9]) [%] | Activity (Mus musculus [10]) [%] | EC50 (HL-60 [11]) [µM] | Activity (Mus musculus [12]) [%] | Activity (PANC-1 [13])
1 | CN1CCC[C@@H](n2c(-c3cccc(/C=C/C(=O)NO)c3)nc3ccccc32)C1 | 47 | 45 | 0.2 | 0.3 | 0.1 | 0.1 | -2.5 | 1 | Active | 0.05 | 0.04 | 66 | -3.6 | 0.11 | 1.7 | Active
2 | Cc1nc(-c2cccc(/C=C/C(=O)NO)c2)n(CCN2CCOCC2)c1-c1ccccc1 |  |  | 0.079 | 4 | 0.12 |  |  |  |  | 1 | 0.3 |  |  |  |  | 
3 | C[C@@H](c1ccccc1)n1c(-c2cccc(/C=C/C(=O)NO)c2)nc2ccccc21 |  |  | 0.016 | 31 | 0.063 |  |  |  |  | 16 | 3.1 |  |  |  |  | 
4 | Cc1nc(-c2cccc(/C=C/C(=O)NO)c2)n([C@@H]2CCCN(C)C2)c1-c1ccccc1 |  |  | 0.1 | 0.4 | 0.079 |  |  |  |  | 0.1 | 0.03 |  |  |  |  | 
5 | Cc1nc(-c2cccc(/C=C/C(=O)NO)c2)n(CCc2ccccc2)c1Cc1ccccc1 |  |  | 0.02 | 0.3 | 0.05 |  |  |  |  | 0.2 | 0.05 |  |  |  |  | 
6 | O=C(/C=C/c1cccc(-c2nc3ccccc3n2[C@@H]2CCCNC2)c1)NO |  |  | 0.12 | 1 | 0.079 |  |  |  |  | 0.1 | 0.1 |  |  |  |  | 
7 | O=C(/C=C/c1cccc(-c2nc3ccccc3n2CC2CCNCC2)c1)NO |  |  | 0.31 | > 50 | 0.2 |  |  |  |  | > 50 | > 50 |  |  |  |  | 
8 | Cc1nc(-c2cccc(/C=C/C(=O)NO)c2)n(CCc2ccccc2)c1C |  |  | 0.031 | 0.4 | 0.063 |  |  |  |  | 0.2 | 0.08 |  |  |  |  | 
9 | O=C(/C=C/c1cccc(-c2nc3ccccc3n2CCc2ccccc2)c1)NO |  |  | 0.025 | 2.5 | 0.031 |  |  |  |  | 0.4 | 0.3 |  |  |  |  | 
10 | CN(C)CCn1c(-c2cccc(/C=C/C(=O)NO)c2)nc2ccccc21 |  |  | 0.16 | 7.9 | 0.079 |  |  |  |  | 2.5 | 1 |  |  |  |  | 
11 | CCN1CCC[C@@H](n2c(-c3cccc(/C=C/C(=O)NO)c3)nc(C)c2C)C1 |  |  | 0.1 | 0.3 | 0.12 |  |  |  |  | 0.08 | 0.04 |  |  |  |  | 
12 | O=C(/C=C/c1cccc(-c2nc3ccccc3n2-c2ccc(Cl)cc2)c1)NO |  |  | 0.05 | 6.3 | 0.1 |  |  |  |  | 2.5 | 0.8 |  |  |  |  | 
13 | CC(C)N(CCn1c(-c2cccc(/C=C/C(=O)NO)c2)nc2ccccc21)C(C)C |  |  | 0.2 | 5 | 0.1 |  |  |  |  | 3.1 | 5 |  |  |  |  | 
14 | Cc1c(Cc2ccccc2)nc(-c2cccc(/C=C/C(=O)NO)c2)n1CCc1ccccc1 |  |  | 0.016 | 0.8 | 0.063 |  |  |  |  | 0.5 | 0.2 |  |  |  |  | 
15 | Cc1nc(-c2cccc(/C=C/C(=O)NO)c2)n(CCN2CCOCC2)c1C |  |  | 0.2 | > 50 | 0.16 |  |  |  |  | 5 | 1.6 |  |  |  |  | 
